Laboratory results reported in ChEMBL document CHEMBL3877283, “Antitubercular activity of 1,2,3-triazolyl fatty acid derivatives” (Eur J Med Chem, 2017).
≈ marks a conversion by molar mass, not a printed value.

Assays:
Type in all cases: functional
[1] = system: Mycobacterium tuberculosis; experiment: Antimycobacterial activity against rifampicin-resistant Mycobacterium tuberculosis isolate 110 measured after 5 days by MTT dye based two-fold microdilution method; conditions: isolate 110, 120 h
Summary of the method: (§1)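 Two-fold serial dilution in 96-well plates in Middlebrook 7H9 with 10% ADS and 1% glycerol (7H9-ADS-G). DMSO stocks were diluted to a top concentration of 100 μg/mL and down to 0.8 μg/mL, run in duplicate. Wells received mid-log bacilli in 7H9-ADS-G, incubated 5 days at 37 °C, then MTT for 24 h. MIC is the lowest concentration blocking yellow-to-purple change. Rifampicin was the control.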

[2] = system: Mycobacterium tuberculosis; experiment: Antimycobacterial activity against rifampicin-resistant Mycobacterium tuberculosis isolate 277 measured after 5 days by MTT dye based two-fold microdilution method; conditions: isolate 277, 120 h; summary of the method: as §1
[3] = system: Mycobacterium tuberculosis; experiment: Antimycobacterial activity against rifampicin-resistant Mycobacterium tuberculosis isolate 300 measured after 5 days by MTT dye based two-fold microdilution method; conditions: isolate 300, 120 h; summary of the method: as §1
[4] = system: Mycobacterium tuberculosis; experiment: Antimycobacterial activity against rifampicin-resistant Mycobacterium tuberculosis isolate 925 measured after 5 days by MTT dye based two-fold microdilution method; conditions: isolate 925, 120 h; summary of the method: as §1
[5] = system: Mycobacterium tuberculosis; experiment: Antimycobacterial activity against rifampicin-resistant Mycobacterium tuberculosis isolate 958 measured after 5 days by MTT dye based two-fold microdilution method; conditions: isolate 958, 120 h; summary of the method: as §1
[6] = system: Mycobacterium tuberculosis; experiment: Antimycobacterial activity against isoniazid resistant Mycobacterium tuberculosis isolate 277b measured after 5 days by MTT dye based two-fold microdilution method; conditions: 120 h; summary of the method: as §1
[7] = system: Mycobacterium tuberculosis; experiment: Antimycobacterial activity against isoniazid resistant Mycobacterium tuberculosis isolate 620 measured after 5 days by MTT dye based two-fold microdilution method; conditions: isolate 620, 120 h; summary of the method: as §1
[8] = system: Mycobacterium tuberculosis; experiment: Antimycobacterial activity against isoniazid/streptomycin resistant Mycobacterium tuberculosis isolate 396 measured after 5 days by MTT dye based two-fold microdilution method; conditions: isolate 396, 120 h; summary of the method: as §1
[9] = system: Mycobacterium tuberculosis; experiment: Antimycobacterial activity against isoniazid/streptomycin resistant Mycobacterium tuberculosis isolate 681 measured after 5 days by MTT dye based two-fold microdilution method; conditions: isolate 681, 120 h; summary of the method: as §1
[10] = system: Mycobacterium tuberculosis; experiment: Antimycobacterial activity against isoniazid/streptomycin resistant Mycobacterium tuberculosis isolate 780 measured after 5 days by MTT dye based two-fold microdilution method; conditions: isolate 780, 120 h; summary of the method: as §1
[11] = system: Mycobacterium tuberculosis; experiment: Antimycobacterial activity against isoniazid/streptomycin resistant Mycobacterium tuberculosis isolate 914 measured after 5 days by MTT dye based two-fold microdilution method; conditions: isolate 914, 120 h; summary of the method: as §1
[12] = system: Mycobacterium tuberculosis; experiment: Antimycobacterial activity against rifampicin/streptomycin resistant Mycobacterium tuberculosis isolate 675 measured after 5 days by MTT dye based two-fold microdilution method; conditions: isolate 675, 120 h; summary of the method: as §1
[13] = system: Mycobacterium tuberculosis; experiment: Antimycobacterial activity against rifampicin/isoniazid/pyrazinamide resistant Mycobacterium tuberculosis isolate 122 measured after 5 days by MTT dye based two-fold microdilution method; conditions: isolate 122, 120 h; summary of the method: as §1
[14] = system: Mycobacterium tuberculosis; experiment: Antimycobacterial activity against rifampicin/isoniazid/pyrazinamide resistant Mycobacterium tuberculosis isolate 501 measured after 5 days by MTT dye based two-fold microdilution method; conditions: isolate 501, 120 h; summary of the method: as §1

## CCCCCCCCc1cn(CC(=O)OCC)nn1
[1]
  MIC: 1.9 µM (≈ 0.508 µg/mL)
[2]
  MIC: 1.9 µM (≈ 0.508 µg/mL)
[3]
  MIC: 1.9 µM (≈ 0.508 µg/mL)
[4]
  MIC: 1.9 µM (≈ 0.508 µg/mL)
[5]
  MIC: 1.9 µM (≈ 0.508 µg/mL)
[6]
  MIC: 1.9 µM (≈ 0.508 µg/mL)
[7]
  MIC: 1.9 µM (≈ 0.508 µg/mL)
[8]
  MIC: 1.9 µM (≈ 0.508 µg/mL)
[9]
  MIC: 1.9 µM (≈ 0.508 µg/mL)
[10]
  MIC: 1.9 µM (≈ 0.508 µg/mL)
[11]
  MIC: 1.9 µM (≈ 0.508 µg/mL)
[12]
  MIC: 1.9 µM (≈ 0.508 µg/mL)
[13]
  MIC: 0.9 µM (≈ 0.241 µg/mL)
[14]
  MIC: 3.7 µM (≈ 0.989 µg/mL)
